Calls of active or inactive are those of the source. The calls are words filed in the database; no cut-off is given here.
Key:
[1] = Inhibition of Saccharomyces cerevisiae alpha-glucosidase using p-nitrophenyl-alpha-D-glucopyranoside as substrate preincubated for 10 mins followed by substrate addition measured after 30 mins by microplate reader analysis
Method in brief: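 α-Glucosidase 0.1 U/mL and p-NPG 1.0 mM in 0.1 M potassium phosphate pH 6.7; samples in DMSO. Inhibitor preincubated with enzyme 10 min at 37 °C, substrate added, 30 min at 37 °C, stopped with 1 M Na2CO3; absorbance 405 nm with blank correction. Five concentrations, triplicate; IC50 as mean ± SEM of three independent experiments.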

Mus musculus [2] = test: Hypoglycemic effect in Kunming mouse model of STZ-induced diabetes assessed as reduction in fasting blood glucose level at 10 mg/kg, po measured at 1.5 to 9 hrs post dose by glucometry analysis; assay type: functional, organism-based
Method in brief: (§1)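 STZ-diabetic Kunming mice (single i.p. streptozotocin 100 mg/kg in citrate buffer pH 4.5, fasting; glucose checked day 7), fasted, dosed orally in 0.5 % CMC–Na with vehicle-only controls. Tail-vein glucometer readings at 0, 1.5, 3, 5, 7 and 9 h post-dose; percent change relative to vehicle group. n = 6; mean ± SEM, one-way ANOVA with post-hoc test.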

Mus musculus [3] = test: Hypoglycemic effect in Kunming mouse assessed as reduction in fasting blood glucose level at 10 mg/kg, po measured at 1.5 to 9 hrs post dose by glucometry analysis; assay type: functional, organism-based
Method in brief: (§2)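 Fasted normal Kunming mice (4–6 weeks) given single oral dose suspended in 0.5 % CMC–Na; control group received vehicle only. Tail-vein glucose measured by glucometer at 0, 1.5, 3, 5, 7 and 9 h after administration. Six mice per group; mean ± SEM, one-way ANOVA followed by Tukey's or Dunnett's test versus control.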

Mus musculus [4] = test: Hypoglycemic effect in Kunming mouse model of STZ-induced diabetes assessed as reduction in fasting blood glucose level at 100 mg/kg, po measured at 3 hrs post dose by glucometry analysis relative to control; assay type: functional; parameters: scale not given: the % may be the effect or the level left; method in brief: as §1
[5] = Competitive inhibition of Saccharomyces cerevisiae alpha-glucosidase using p-nitrophenyl-alpha-D-glucopyranoside as substrate by Lineweaver-Burk plot analysis
Method in brief: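 Enzyme kinetics run with rising concentrations of 4-nitrophenyl α-D-glucopyranoside and of inhibitor; mode of inhibition assigned from Lineweaver–Burk plots under Michaelis–Menten kinetics.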

Mus musculus [6] = test: Hypoglycemic effect in Kunming mouse model of STZ-induced diabetes assessed as reduction in fasting blood glucose level at 50 mg/kg, po measured at 1.5 hrs post dose by glucometry analysis relative to control; assay type: functional; parameters: scale not given: the % may be the effect or the level left; method in brief: as §1
Mus musculus [7] = test: Antihyperglycemic effect in Kunming mouse model of STZ-induced diabetes assessed as reduction in postprandial blood glucose level at 25 mg/kg, po administered 30 mins before sucrose challenge measured after 30 to 90 mins by oral sucrose tolerance test; assay type: functional, organism-based
Method in brief: (§3)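 Diabetes induced in Kunming mice (4–6 weeks) by single i.p. streptozotocin 100 mg/kg in citrate buffer pH 4.5 under fasting, glucose checked on day 7. Fasted mice dosed orally in 0.5 % CMC–Na (vehicle controls), then sucrose 3 g/kg orally after 30 min; tail-vein glucometer readings at 0–3.0 h post-load. n = 6; mean ± SEM, one-way ANOVA with post-hoc test.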

Mus musculus [8] = test: Hypoglycemic effect in Kunming mouse model of STZ-induced diabetes assessed as reduction in fasting blood glucose level at 100 mg/kg, po measured at 1.5 hrs post dose by glucometry analysis relative to control; assay type: functional; parameters: scale not given: the % may be the effect or the level left; method in brief: as §1
Mus musculus [9] = test: Hypoglycemic effect in Kunming mouse model of STZ-induced diabetes assessed as reduction in fasting blood glucose level at 50 mg/kg, po measured at 9 hrs post dose by glucometry analysis relative to control; assay type: functional; parameters: scale not given: the % may be the effect or the level left; method in brief: as §1
Mus musculus [10] = test: Antihyperglycemic effect in Kunming mouse assessed as reduction in postprandial blood glucose level at 50 and 100 mg/kg, po administered 30 mins before sucrose challenge measured after 30 to 90 mins by oral sucrose tolerance test; assay type: functional, organism-based
Method in brief: (§4)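 Male/female unspecified Kunming mice, 4–6 weeks old, fasted. Oral dosing suspended in 0.5 % CMC–Na (controls given vehicle alone); sucrose 3 g/kg orally 30 min later. Six mice per group; mean ± SEM, one-way ANOVA with Tukey's or Dunnett's test.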

Mus musculus [11] = test: Hypoglycemic effect in Kunming mouse model of STZ-induced diabetes assessed as reduction in fasting blood glucose level at 100 mg/kg, po measured at 7 hrs post dose by glucometry analysis relative to control; assay type: functional; parameters: scale not given: the % may be the effect or the level left; method in brief: as §1
Mus musculus [12] = test: Antihyperglycemic effect in Kunming mouse model of STZ-induced diabetes assessed as reduction in postprandial blood glucose level at 50 and 100 mg/kg, po administered 30 mins before sucrose challenge measured after 30 to 90 mins by oral sucrose tolerance test; assay type: functional, organism-based; method in brief: as §3
Mus musculus [13] = test: Hypoglycemic effect in Kunming mouse model of STZ-induced diabetes assessed as reduction in fasting blood glucose level at 100 mg/kg, po measured at 9 hrs post dose by glucometry analysis relative to control; assay type: functional; parameters: scale not given: the % may be the effect or the level left; method in brief: as §1
Mus musculus [14] = test: Hypoglycemic effect in Kunming mouse assessed as reduction in fasting blood glucose level at 25 to 100 mg/kg, po measured at 1.5 to 9 hrs post dose by glucometry analysis; assay type: functional, organism-based; method in brief: as §2
Mus musculus [15] = test: Hypoglycemic effect in Kunming mouse model of STZ-induced diabetes assessed as reduction in fasting blood glucose level at 100 mg/kg, po measured at 5 hrs post dose by glucometry analysis relative to control; assay type: functional; parameters: scale not given: the % may be the effect or the level left; method in brief: as §1
Mus musculus [16] = test: Hypoglycemic effect in Kunming mouse model of STZ-induced diabetes assessed as reduction in fasting blood glucose level at 50 mg/kg, po measured at 5 hrs post dose by glucometry analysis relative to control; assay type: functional; parameters: scale not given: the % may be the effect or the level left; method in brief: as §1
Mus musculus [17] = test: Antihyperglycemic effect in Kunming mouse assessed as reduction in postprandial blood glucose level at 25 mg/kg, po administered 30 mins before sucrose challenge measured after 30 to 90 mins by oral sucrose tolerance test; assay type: functional, organism-based; method in brief: as §4
Mus musculus [18] = test: Hypoglycemic effect in Kunming mouse model of STZ-induced diabetes assessed as reduction in fasting blood glucose level at 50 mg/kg, po measured at 3 hrs post dose by glucometry analysis relative to control; assay type: functional; parameters: scale not given: the % may be the effect or the level left; method in brief: as §1
Mus musculus [19] = test: Hypoglycemic effect in Kunming mouse model of STZ-induced diabetes assessed as reduction in fasting blood glucose level at 50 mg/kg, po measured at 7 hrs post dose by glucometry analysis relative to control; assay type: functional; parameters: scale not given: the % may be the effect or the level left; method in brief: as §1

O=c1c(O)c(-c2cc(O)c(OCCO)c(O)c2)oc2cc(O)cc(O)c12
IC50 [1]: 84.5 µM

COc1ccc(Cl)cc1C(=O)NCCc1ccc(S(=O)(=O)NC(=O)NC2CCCCC2)cc1
Activity (Mus musculus [2]): Active | Activity (Mus musculus [3]): Active

O=c1c(O)c(-c2cc(O)c(O)c(O)c2)oc2cc(O)cc(O)c12 [MYRICETIN]
IC50 [1]: 319 µM

O=c1c(O)c(-c2cc(O)c(OCCN(CCO)c3ccccc3)c(O)c2)oc2cc(O)cc(O)c12
IC50 [1]: 41.1 µM

O=C1c2c(O)cc(O)cc2O[C@H](c2cc(O)c(O)c(O)c2)[C@H]1O [AMPELOPSIN]
IC50 [1]: 634 µM

O=c1c(O)c(-c2cc(O)c(OCCOCCOCCOCCO)c(O)c2)oc2cc(O)cc(O)c12
IC50 [1]: 463 µM

Cc1ccc(S(=O)(=O)N(CCO)CCOc2c(O)cc(-c3oc4cc(O)cc(O)c4c(=O)c3O)cc2O)cc1
Activity (Mus musculus [4]): 45.1% | Ki [5]: 10.3 µM | Activity (Mus musculus [6]): 27.8% | Activity (Mus musculus [7]): inactive | Activity (Mus musculus [8]): 37% | IC50 [1]: 9.3 µM | Activity (Mus musculus [9]): 61.5% | Activity (Mus musculus [10]): Active | Activity (Mus musculus [11]): 65.4% | Activity (Mus musculus [12]): Active | Activity (Mus musculus [13]): 67.3% | Activity (Mus musculus [14]): inactive | Activity (Mus musculus [15]): 60% | Activity (Mus musculus [16]): 47.3% | Activity (Mus musculus [17]): inactive | Activity (Mus musculus [18]): 35.9% | Activity (Mus musculus [19]): 59.6%

C[C@@H]1O[C@@H](O[C@@H]2[C@@H](O)[C@H](O)[C@H](O[C@H]3[C@H](O)[C@@H](O)C(O)O[C@@H]3CO)O[C@H]2CO)[C@@H](O)[C@H](O)[C@H]1N[C@H]1C=C(CO)[C@@H](O)[C@H](O)[C@H]1O (stereo partly drawn)
IC50 [1]: 720 µM

O=c1c(O)c(-c2cc(O)c(OCCOCCOCCO)c(O)c2)oc2cc(O)cc(O)c12
IC50 [1]: 233 µM

C[C@@H]1O[C@@H](Oc2c(-c3cc(O)c(O)c(O)c3)oc3cc(O)cc(O)c3c2=O)[C@H](O)[C@H](O)[C@H]1O
IC50 [1]: 838 µM

O=c1c(O)c(-c2cc(O)c(OCCOCCO)c(O)c2)oc2cc(O)cc(O)c12
IC50 [1]: 43.8 µM

From ChEMBL document CHEMBL3769387, “α-Glucosidase inhibition and antihyperglycemic activity of flavonoids from Ampelopsis grossedentata and the flavonoid derivatives” (Bioorg Med Chem, 2016)
